rRNA inh HTS – reduced GFP signal of wild-type E. coli, primary screen, bacterial rRNA inhibitor project, GFP/RFP fluorescence, OD600, single point | E. coli WT GFP vs humanized-ribosome RFP mutants, 24 h; stronger effect = lower value; DMSO median 0, no signal -100 | GFP signal change (wild-type ribosome), % (concentration not given with the values) | 350,000 tested, 1.6% active | AID 720706, 2013;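 active = significant combined selectivity score with lowered wild-type GFP, culture density cut under 30%, mutant RFP and density less affected; inactive = any of these conditions unmet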
SIRT5 block – SIRT5 desuccinylase inhibitors, primary screen, biochemical, fluorescence imaging, single point, set 5 | Purified SirT5, succinyl-peptide AMC, trypsin-coupled fluorescence | inhibition, % at 15 µM | 330,000 tested, 1.1% active | AID 652115, 2013; in the data active = inhibition above about 15%; inconclusive = no clear call, values can overlap the other calls
Target sequence (Q9NXA8 whole entry, looked up): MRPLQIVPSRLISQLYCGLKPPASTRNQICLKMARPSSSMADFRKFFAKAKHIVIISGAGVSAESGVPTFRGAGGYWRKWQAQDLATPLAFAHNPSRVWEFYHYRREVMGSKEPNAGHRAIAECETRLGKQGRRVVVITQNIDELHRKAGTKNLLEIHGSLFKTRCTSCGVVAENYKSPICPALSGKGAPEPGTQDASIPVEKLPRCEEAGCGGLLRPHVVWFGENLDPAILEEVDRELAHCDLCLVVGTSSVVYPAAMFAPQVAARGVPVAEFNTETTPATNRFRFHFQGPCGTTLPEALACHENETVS
E-selectin induc – E-selectin induction in HUVECs, primary screen, imaging, HUVEC, immunofluorescence imaging, single point. AID 686992, 2013. 260,000 tested, 0.37% active. activation, % at 7.58 µM. P16581. normalized: neutral wells 0, TNF-alpha wells 100;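 active = mean E-selectin-positive cell signal at least 10% of the positive control, reached in at least 60% of replicates, without over 20% cell loss; inconclusive = no rule given, readout overlaps actives, possibly toxicity-flagged; inactive = the rest, including those meeting only one limit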
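material = human umbilical vein endothelial cells (HUVEC), E-selectin induction | quantity = 3,000 cells/well | medium = EGM-2 growth medium on 0.1% gelatin-coated wells | technique = immunofluorescence imaging | read-out basis = % PE-positive cells | control set = TNF-alpha positive control, DMSO neutral control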
FGF22 binding – binders of human FGF22 protein, primary screen, FGF22 synaptogenesis inhibitor project, biophysical, thermal shift, single point; 340,000 tested, 1.5% active; Fibroblast growth factor 22 (Homo sapiens), Q9HCT0; activity (Tm shift, normalised), % at 9.99 µM; recombinant FGF22 thermal shift, SYPRO orange fluorescence; percent of sucrose octasulfate shift, DMSO zero;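 active = mean Tm shift, scaled 0 neutral to 100 positive control, at about 1.3% or above, every replicate too, limit read from the data; inconclusive = no clear call, values can overlap the other calls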
Target sequence (Q9HCT0 whole entry, looked up): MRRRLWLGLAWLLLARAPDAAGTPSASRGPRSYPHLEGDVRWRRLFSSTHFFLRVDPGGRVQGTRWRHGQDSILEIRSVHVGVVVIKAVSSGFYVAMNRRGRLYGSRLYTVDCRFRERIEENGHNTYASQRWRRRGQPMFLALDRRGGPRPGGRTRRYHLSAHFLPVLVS
FN deposit inh – inhibitors of fibronectin matrix deposition, primary screen, AH1F cells, Alexa488-fibronectin fluorescence, plate reader. AH1F fibroblasts, overnight. inhibition, % at 12.6 µM. 350,000 tested, 0.086% active;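 active = mean inhibition across replicates of 30% or more, regardless of how many single replicates reach that level; inconclusive = mean under 30% yet at least half of replicates reach 30%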;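 also: positive control wells lacked labelled fibronectin entirely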
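Material: AH1F fibroblast monolayer depositing Alexa488-labelled fibronectin into matrix | Input: 10000 AH1F cells/well | Medium: DMEM plus 2% serum, read in PBS | Reagent: Alexa488-fibronectin, 24 nM final in well | Compound dosing: One dose per compound, pinned | Schedule: 1 h adhesion, overnight exposure | Measured by: Fluorescence at 485 nm excitation, 525 nm emission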
Statin myotox sup – suppressors of statin myotoxicity in C2C12 myotubes, primary screen, cell-based, single point, plate reader | C2C12 myotubes + simvastatin, ATP luminescence, 48 h; scaled: DMSO 0, geranylgeraniol control 100 | rescue of ATP level, % at 7.49 µM | 330,000 tested, 0.78% active | AID 602340, 2012;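 active = mean ATP rescue above about 67%, or every replicate alone reaching that limit, limit read from the data, passing the limit was not always enough; inconclusive = no clear call, values can overlap the other calls; inactive = mean under the limit and some replicate under it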;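 also: myotubes were challenged with 10 µM simvastatin during compound exposure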
The depositor's hits bear a star; ? = inconclusive; . = not tested or not shown. Sampled rows, rich in hits. Any-hit rate of the full collection: about 4%.

SMILES | rRNA inh HTS | SIRT5 block | E-selectin induc | FGF22 binding | FN deposit inh | Statin myotox sup
C[C@@H]1CN([C@@H](C)CO)S(=O)(=O)c2ccc(C#Cc3cccc(F)c3)cc2O[C@H]1CN(C)C | -4 | 3 | 0 | 0 | 16 | -25
C=C1C(=O)C23CCC4C(C)(C(=O)OC)CCCC4(C)C2CCC1(O)C3 (centres undefined) | -37 | . | 0 | 0 | 37* | .
C[C@H](CO)N1C[C@H](C)[C@@H](CN(C)S(=O)(=O)c2ccccc2)Oc2c(cccc2N(C)C)C1=O | -4 | 25* | -4 | 0 | -2 | -20
C[C@@H]1CN([C@@H](C)CO)C(=O)c2cc(NS(=O)(=O)c3ccccc3)ccc2O[C@@H]1CN(C)S(=O)(=O)c1cn(C)cn1 | 4 | -5 | 0 | 0 | . | 5
Cc1cccc(N(C(=O)Nc2ccc(Cl)cc2)C2=NCC(C)S2)n1 (centres undefined) | -29* | -2 | 1 | 0 | -1 | 2
Cc1cc(C)cc(N(C(=O)c2sc(C)nc2C)C(C(=O)NC(C)(C)C)c2ccncc2)c1 (centres undefined) | 8 | 0 | . | 43* | 0 | -4
Cc1cc(C(=O)Nc2cccc3c2O[C@@H](CN(C)CC2CC2)[C@H](C)CN([C@H](C)CO)C3=O)n(C)n1 | -1 | 1 | 0 | 0 | . | 1
CN(C)S(=O)(=O)c1ccc(C(=O)Nc2nnc(-c3ccco3)o2)cc1 | -7 | 16* | . | 0 | . | -9
COC(=O)c1ccc2nc(-c3ccco3)c(Cc3ccccc3)n2c1 | . | -1 | . | 0 | -7 | 83*
Cn1cnnc1SCC(=O)Nc1ccc(S(=O)(=O)N2CCCC2)cc1 | 9 | 0 | . | 0 | . | -5
CCOc1cccc(-c2cc(N3CCN(CCO)CC3)n3nccc3n2)c1 | 3 | -1 | 2 | 1 | -3 | 4
C[C@@H]1CN([C@@H](C)CO)C(=O)c2cccc(NC(=O)NC3CCCCC3)c2O[C@@H]1CN(C)C(=O)Nc1ccc(F)cc1 | -1 | 7 | 0 | 0 | . | -8
Cc1noc(C)c1NC(=O)N(C)C[C@H]1Oc2ccc(NC(=O)Nc3ccccc3)cc2C(=O)N([C@@H](C)CO)C[C@@H]1C | 1 | -6 | . | 0 | . | 14
Cc1ccc2nc(-c3ccc(NC(=S)NC(=O)C(C)C)cc3)sc2c1 | . | -2 | . | 0 | . | -22
COc1ccc(S(=O)(=O)N2CCOCC2)cc1NC(=O)COC(=O)c1[nH]c(C)c(C(C)=O)c1C | 0 | 17* | 0 | 0 | 0 | -3
COc1ccc(C(Nc2ccccn2)c2c(NC(=O)c3ccco3)sc(C)c2C)cc1 (centres undefined) | -8 | -2 | . | 44* | 6 | .
C[C@H](CO)N1C[C@H](C)[C@H](CN(C)C(=O)Nc2cc(F)ccc2F)Oc2cc(/C=C/c3ccccc3)ccc2S1(=O)=O | 1 | . | 0 | 2.0* | 19 | -83
O=c1ccc(-c2ccc([N+](=O)[O-])cc2)nn1-c1ccccc1 | 21 | -4 | . | 0 | . | 7
Cc1ccc2c(c1)Sc1ccccc1CC2=O | . | . | . | . | . | 83*
CC(=O)N(C)C[C@H]1Oc2cc(-c3ccccc3C)ccc2S(=O)(=O)N([C@H](C)CO)C[C@H]1C | -11 | -1 | 0 | 0 | -2 | -13
CC=Cc1ccc2n(c1=O)C[C@H]1[C@H](CO)[C@@H](C(=O)N3CCCCC3)N(C(=O)CC)[C@@H]21 (mixture of isomers) | 2 | -1 | 0 | 0 | . | 2
c1ccc2c(CN3CCCCC3)csc2c1 | . | 15* | 0 | 0 | -12 | .
CCCc1nc2sc3c(c2c(=O)[nH]1)CCCC3 | . | -4 | 0 | 43* | 0 | .
